The results in this text go back to publication PMC2847389 (ACS nano, 2010).

A short description of the data set: Circulation retention / AuNP probe clearance in vivo. The following applies: i.v., within the first hour, normalised to 1 min post-injection, n = 5. Also noted: species or system athymic nude mice. In a few lines:
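Male Nu/nu mice, 6-8 weeks old, anaesthetised with Avertin (240 mg/kg i.p.). Dosed i.v. by tail vein with 1 mg probe in 100 μl water, or the equivalent dye-labeled peptide in sterile water. Serum was taken at each time point after euthanasia. 100 μl serum was incubated with DTT (~286 mM final) for 16 h at RT. Q670 read at 644/670 nm. Mean ± s.d., n = 5.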

Take “Q670 (or BHQ2)-(His-Ser-Ser-Lys-Leu-Gln)-Cys [uncomplexed peptide]”: the “% of initial administered amount removed from serum” value is listed as “more than 90%”.
